Like-named read-outs stand apart in the source and are kept apart here.
Tests used:
isolated rat heart = settings: uptake-2 blocked pharmacologically; cited from earlier work
[1] = rats, t = 30 min, n = 5, mean ± SD; cited from earlier work
[2] = Biodistribution studies in rats; format: in vivo, rat; settings: t = 30 min after intravenous injection, n = 5, mean ± SD
In short: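 Rats received the fluorine-18 labelled test compound by intravenous injection. Tissue radioactivity was determined 30 min later and expressed as % injected dose/g, with n = 5 each.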

[3] = MicroPET imaging study in rhesus macaque; format: in vivo, rhesus macaque monkey; settings: PET

| Molecule | Major Clearance T1/2 (isolated rat heart) | Neuronal uptake rate Kup (isolated rat heart) | Tissue concentration, adrenal medulla [1] | Tissue concentration, blood [1] | Tissue concentration, liver [1] | Tissue concentration, lung [1] | Tissue concentration, spleen [1] | further results |
| --- | --- | --- | --- | --- | --- | --- | --- | --- |
| N=[11C](N)NCCc1ccc(F)c(O)c1 [[^11C]4F-MHPG, [^11C]4-fluoro-m-hydroxyphenethylguanidine] | > 73 h | 0.72 ml/min/g wet | 0.56 ± 0.21 % injected dose/g | 0.08 ± 0.01 % injected dose/g | 1.22 ± 0.18 % injected dose/g | 0.56 ± 0.15 % injected dose/g | 0.52 ± 0.10 % injected dose/g | Tissue concentration, left ventricle [1]: 1.77 ± 0.27 % injected dose/g |
| N=C(N)NCCc1ccc([18F])c(O)c1 [[^18F]4F-MHPG, [^18F]4-fluoro-m-hydroxyphenethylguanidine] | – | – | – | – | – | – | – | Tissue concentration, adrenal medulla [2]: 0.54 ± 0.08 % injected dose/g; Tissue concentration, blood [2]: 0.07 ± 0.01 % injected dose/g; Tissue concentration, left ventricle [2]: 1.45 ± 0.13 % injected dose/g; Tissue concentration, liver [2]: 1.14 ± 0.16 % injected dose/g; Tissue concentration, lung [2]: 0.43 ± 0.08 % injected dose/g; Tissue concentration, spleen [2]: 0.56 ± 0.10 % injected dose/g; Retention of the tracer in the lungs [3]: essentially no retention; Uptake in the liver relative to cardiac uptake [3]: a little lower than the cardiac uptake; Activity in the vertebrae of the spine (in vivo defluorination) ([3]; sagittal images): little or no activity |
| N=C(N)NCc1ccc([18F])cc1 [[^18F]PFBG, p-[^18F]fluorobenzylguanidine] | 0.53 ± 0.06 h | – | – | – | – | – | – | – |
| N=C(N)NCc1cccc([123I])c1 [[^123I]MIBG, [^123I]-m-iodobenzylguanidine] | 3.5 ± 1.8 h | – | – | – | – | – | – | – |
| NC(N)=NCc1cccc([125I])c1 [[^125I]MIBG] | – | – | 1.53 ± 0.08 % injected dose/g | 0.10 ± 0.01 % injected dose/g | 1.19 ± 0.06 % injected dose/g | 2.31 ± 0.19 % injected dose/g | 0.85 ± 0.06 % injected dose/g | – |
| [^11C]-(−)-m-hydroxyephedrine [[^11C]HED] | – | 2.7 ± 0.4 ml/min/g wet | – | – | – | – | – | – |

Reference: publication PMC3594138 (Bioorganic & medicinal chemistry letters, 2013)
